Experimental data taken from ChEMBL document CHEMBL1137329, “In silico-guided target identification of a scaffold-focused library: 1,3,5-triazepan-2,6-diones as novel phospholipase A2 inhibitors” (J Med Chem, 2006).
The source made the active and inactive calls. No cut-off for these calls is given here.

Key:
[1] = target: T1, Phospholipase A2 group V (Homo sapiens) (UniProt P39877); assay: Inhibition of human group 5 sPLA2 at 30 uM
T1 sequence (whole entry): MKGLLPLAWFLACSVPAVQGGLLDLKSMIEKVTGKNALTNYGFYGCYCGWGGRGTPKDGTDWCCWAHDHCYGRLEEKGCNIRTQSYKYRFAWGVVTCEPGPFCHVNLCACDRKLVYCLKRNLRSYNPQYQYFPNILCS
In short: (§1)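 Recombinant human sPLA2 expressed in E. coli, at 40 pM for group V or 20 pM for group X, preincubated with inhibitor 10 min (15 min in legends). Buffer is 100 mM Tris pH 8.0, 10 mM CaCl2, 0.1% BSA. Substrate is E. coli membranes carrying 100,000 dpm 3H-oleate phospholipids, 15 min at room temperature. Reaction stopped with EDTA/fatty-acid-free BSA and centrifuged; supernatant radioactivity counted. Single 30 µM or concentration series for IC50; at least three experiments.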

Sulfotransferase 1E1 = target: T2, Sulfotransferase 1E1 (Homo sapiens, UniProt P49888); assay: Inhibition of human estrogen sulfotransferase
T2 sequence (P49888 whole entry): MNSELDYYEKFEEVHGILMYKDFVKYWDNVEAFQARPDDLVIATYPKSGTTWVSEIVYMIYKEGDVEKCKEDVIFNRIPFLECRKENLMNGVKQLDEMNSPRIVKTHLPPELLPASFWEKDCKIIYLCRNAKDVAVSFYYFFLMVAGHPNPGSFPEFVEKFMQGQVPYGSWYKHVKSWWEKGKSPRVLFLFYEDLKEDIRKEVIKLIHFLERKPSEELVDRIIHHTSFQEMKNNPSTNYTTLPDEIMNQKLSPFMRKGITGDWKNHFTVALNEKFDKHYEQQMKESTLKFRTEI

[2] = target: T3, Purine nucleoside phosphorylase (Homo sapiens) (UniProt P00491); assay: Inhibition of human purine nucleoside phosphorylase
T3 sequence (whole entry): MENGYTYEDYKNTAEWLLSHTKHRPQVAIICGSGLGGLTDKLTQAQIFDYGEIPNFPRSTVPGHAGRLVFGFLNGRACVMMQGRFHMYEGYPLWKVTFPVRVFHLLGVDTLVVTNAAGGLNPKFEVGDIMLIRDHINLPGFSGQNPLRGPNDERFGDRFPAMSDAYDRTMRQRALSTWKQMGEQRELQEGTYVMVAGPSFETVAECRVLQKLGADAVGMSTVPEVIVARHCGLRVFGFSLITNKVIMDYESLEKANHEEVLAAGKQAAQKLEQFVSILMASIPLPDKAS

[3] = target: T4, Group 3 secretory phospholipase A2 (Homo sapiens) (UniProt Q9NZ20); assay: Inhibition of human group 3 sPLA2 at 10 uM
T4 sequence (whole entry): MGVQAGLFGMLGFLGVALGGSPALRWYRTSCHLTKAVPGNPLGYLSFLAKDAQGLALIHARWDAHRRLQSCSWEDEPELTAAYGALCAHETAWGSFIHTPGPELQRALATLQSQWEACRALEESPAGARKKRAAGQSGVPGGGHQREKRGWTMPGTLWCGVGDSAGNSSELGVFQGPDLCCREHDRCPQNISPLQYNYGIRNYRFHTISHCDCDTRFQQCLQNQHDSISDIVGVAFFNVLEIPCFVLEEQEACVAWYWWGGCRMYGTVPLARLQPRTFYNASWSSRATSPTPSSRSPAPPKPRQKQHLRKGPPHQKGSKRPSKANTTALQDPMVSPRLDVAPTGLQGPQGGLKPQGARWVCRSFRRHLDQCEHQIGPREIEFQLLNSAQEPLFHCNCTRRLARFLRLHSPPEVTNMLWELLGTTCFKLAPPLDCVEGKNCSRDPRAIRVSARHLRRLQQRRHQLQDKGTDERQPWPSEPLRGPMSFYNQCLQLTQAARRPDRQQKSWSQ
In short: (§2)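 Human group III sPLA2 catalytic domain made in Drosophila S2 cells. Inhibitor at 10 or 100 µM preincubated 10 min with enzyme in Tris pH 8.0 buffer with 10 mM CaCl2 and 0.1% BSA. Then 15 min room-temperature hydrolysis of 3H-oleate-labelled E. coli membranes. Stopped with EDTA and fatty-acid-free BSA; supernatant counts after centrifugation.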

[4] = target: T5, Thymidine kinase (Human alphaherpesvirus 1) (UniProt Q9QNF7); assay: Inhibition of Herpes simplex virus type 1 thymidine kinase
T5 sequence (whole entry): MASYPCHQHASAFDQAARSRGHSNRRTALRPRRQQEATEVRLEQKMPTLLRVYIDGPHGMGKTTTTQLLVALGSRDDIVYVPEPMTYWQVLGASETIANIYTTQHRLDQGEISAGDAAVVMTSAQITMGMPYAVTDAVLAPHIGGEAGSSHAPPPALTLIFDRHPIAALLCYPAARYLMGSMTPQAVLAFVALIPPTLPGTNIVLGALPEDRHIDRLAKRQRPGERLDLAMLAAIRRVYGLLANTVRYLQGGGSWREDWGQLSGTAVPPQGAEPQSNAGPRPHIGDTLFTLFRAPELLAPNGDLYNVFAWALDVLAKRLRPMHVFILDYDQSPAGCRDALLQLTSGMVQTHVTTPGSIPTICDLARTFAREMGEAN

[5] = target: T4, Group 3 secretory phospholipase A2 (Homo sapiens); assay: Inhibition of human group 3 sPLA2 at 100 uM; in short: as §2
Homo sapiens = species: Homo sapiens; assay: Inhibition of methionine aminopeptidase
[6] = target: T6, Group 10 secretory phospholipase A2 (Homo sapiens) (UniProt O15496); assay: Inhibition of human group 10 sPLA2 at 30 uM; in short: as §1
T6 sequence (whole entry): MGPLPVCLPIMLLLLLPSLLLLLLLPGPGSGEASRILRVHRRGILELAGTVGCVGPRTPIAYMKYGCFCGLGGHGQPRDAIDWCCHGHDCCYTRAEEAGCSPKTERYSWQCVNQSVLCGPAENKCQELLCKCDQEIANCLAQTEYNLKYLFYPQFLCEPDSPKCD

[7] = target: T7, Group 10 secretory phospholipase A2 (Homo sapiens, UniProt O15496); assay: Inhibition of human group 10 sPLA2; in short: as §1
T7 sequence (O15496 whole entry): T6 sequence (whole entry)

Phospholipase A2 group V = target: T8, Phospholipase A2 group V (Homo sapiens, UniProt P39877); assay: Inhibition of human group 5 sPLA2; in short: as §1
T8 sequence (P39877 whole entry): T1 sequence (whole entry)

[8] = target: T9, Phospholipase A2, membrane associated (Homo sapiens) (UniProt P14555); assay: Inhibition of human group 2A sPLA2 at 30 uM
T9 sequence (whole entry): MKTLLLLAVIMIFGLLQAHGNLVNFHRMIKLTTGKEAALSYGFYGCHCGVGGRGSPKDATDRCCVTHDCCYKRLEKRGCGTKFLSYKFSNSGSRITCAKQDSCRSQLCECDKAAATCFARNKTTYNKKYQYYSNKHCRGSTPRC
In short: (§3)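 Recombinant human group IB or IIA sPLA2 from E. coli, enzyme level set for linear hydrolysis. Preincubated 10 min with inhibitor at 30 µM in 100 mM Tris pH 8.0, 10 mM CaCl2, 0.1% BSA. 3H-oleate-labelled E. coli membrane substrate added for 15 min at room temperature. Stopped with EDTA/BSA, centrifuged at 14000g, released radioactivity counted; expressed as percent inhibition.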

[9] = target: Phospholipase A2 (Homo sapiens) (UniProt P04054); assay: Inhibition of human group 1B sPLA2 at 30 uM; in short: as §3
[10] = target: T10, Purine nucleoside phosphorylase (Toxoplasma gondii, UniProt Q2HXR2); assay: Inhibition of Toxoplasma gondii purine nucleoside phosphorylase
T10 sequence (Q2HXR2 whole entry): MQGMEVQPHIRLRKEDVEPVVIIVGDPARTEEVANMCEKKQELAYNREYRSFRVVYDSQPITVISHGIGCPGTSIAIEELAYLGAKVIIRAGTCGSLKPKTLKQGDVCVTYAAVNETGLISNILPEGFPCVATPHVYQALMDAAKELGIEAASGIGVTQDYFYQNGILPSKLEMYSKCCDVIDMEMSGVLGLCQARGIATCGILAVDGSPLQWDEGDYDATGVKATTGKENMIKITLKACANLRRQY

Phospholipase A2 (Homo sapiens), sequence (P04054 23-148 limits assumed): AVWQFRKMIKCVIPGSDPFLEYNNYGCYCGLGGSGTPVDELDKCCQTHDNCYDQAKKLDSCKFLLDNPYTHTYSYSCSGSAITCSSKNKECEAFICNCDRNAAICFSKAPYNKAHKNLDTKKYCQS

SMILES | inhibition [1] [%] | Activity (Sulfotransferase 1E1) | Activity [2] | Activity [3] | Activity [4] | Activity [5] | Activity (Homo sapiens) | further results
CC(C)(C)OC(=O)CN1C(=O)N[C@@H](Cc2ccc3ccccc3c2)C(=O)N2CCC[C@@H]12 | > 70 |  |  |  |  |  |  | 
CC(C)(C)OC(=O)CN1C(=O)N[C@@H](Cc2ccccc2)C(=O)N2CCC[C@@H]12 | > 70 |  |  |  |  |  |  | 
C[C@@H]1NC(=O)NC2Cc3ccccc3CN2C1=O (stereo partly drawn) |  | Not Active | inactive | inactive | inactive | inactive | inactive | 
CN1CN(CC(=O)OC(C)(C)C)C(=O)N[C@@H](Cc2ccc3ccccc3c2)C1=O | > 70 |  |  |  |  |  |  | 
CN1CN(CCCC(=O)O)C(=O)N[C@@H](Cc2ccccc2)C1=O | > 70 |  |  |  |  |  |  | inhibition [6]: > 70%
CN1CN(CC(=O)O)C(=O)N(CC(=O)O)[C@@H](Cc2ccccc2)C1=O | > 70 |  |  |  |  |  |  | 
O=C1N[C@@H](Cc2ccccc2)C(=O)N2C[C@H](O)C[C@H]2N1 |  | Not Active | inactive | inactive | inactive | inactive | inactive | 
CN1CN(C/C=C/C(=O)O)C(=O)N[C@@H](Cc2ccccc2)C1=O | > 70 |  |  |  |  |  |  | IC50 [7]: 10 µM; inhibition [6]: > 70%; IC50 (Phospholipase A2 group V): 12 µM
CN1CN(CC(=O)OC(C)(C)C)C(=O)N(CC(=O)OC(C)(C)C)[C@@H](Cc2ccccc2)C1=O | > 70 |  |  |  |  |  |  | IC50 [7]: 11 µM; IC50 (Phospholipase A2 group V): 11 µM
O=C1[C@@H]2Cc3ccccc3CN2C(=O)N[C@@H]2CCCN12 |  | Not Active | inactive | inactive | inactive | inactive | inactive | 
CC(C)[C@@H]1NC(=O)N(Cc2ccccc2)CN(C)C1=O | > 70 |  |  |  |  |  |  | inhibition [6]: > 70%
CN1CN(C/C=C/C(=O)OC(C)(C)C)C(=O)N[C@@H](Cc2ccccc2)C1=O |  |  |  |  |  |  |  | inhibition [6]: > 70%
CC(C)C[C@@H]1NC(=O)NCN(C)C1=O |  | Not Active | inactive | inactive | inactive | inactive | inactive | 
CN1CNC(=O)N[C@@H](CN)C1=O |  | Not Active | inactive | inactive | inactive | inactive | inactive | 
CN1CN(CC(=O)O)C(=O)N[C@@H](Cc2ccccc2)C1=O |  | Not Active | inactive | inactive | inactive | inactive | inactive | inhibition [8]: 25%; Activity [9]: inactive
CC(C)[C@@H]1NC(=O)N(CC(=O)OC(C)(C)C)CN(C)C1=O | > 70 |  |  |  |  |  |  | IC50 [7]: 11 µM; inhibition [6]: > 70%; IC50 (Phospholipase A2 group V): 12 µM
CC(C)(C)OC(=O)CN1C(=O)N(CC(=O)OC(C)(C)C)[C@@H](Cc2ccccc2)C(=O)N2CCC[C@H]21 |  |  |  |  |  |  |  | inhibition [6]: > 70%
CN1CN(CCCC(N)=O)C(=O)N[C@@H](Cc2ccccc2)C1=O | > 70 |  |  |  |  |  |  | 
CN1CN(CC(=O)OC(C)(C)C)C(=O)N[C@@H](Cc2ccccc2)C1=O | > 70 |  |  |  |  |  |  | 
O=C1N[C@@H](Cc2ccccc2)C(=O)N2C[C@H](OCc3ccccc3)C[C@H]2N1 |  | Not Active | inactive | inactive | inactive | inactive | inactive | Ki [10]: 8 µM
COC(=O)CN1CN(C)C(=O)[C@H](Cc2ccccc2)NC1=O | > 70 |  |  |  |  |  |  | 
CN1CNC(=O)N[C@@H](Cc2ccccc2)C1=O |  | Not Active | inactive | inactive | inactive | inactive | inactive | 
CN1C(=O)[C@H](Cc2ccccc2)NC(=O)N[C@@H]1Cc1ccccc1 | > 70 |  |  |  |  |  |  | IC50 [7]: 13 µM; IC50 (Phospholipase A2 group V): 11 µM
